Data: ChEMBL document CHEMBL4014301, “Design, synthesis and evaluation of 4-substituted anthra[2,1-c][1,2,5]thiadiazole-6,11-dione derivatives as novel non-camptothecin topoisomerase I inhibitors” (Bioorg Med Chem Lett, 2017)
Activity calls are given as the source filed them. No cut-off for these calls is given here.

How the values were obtained:
A549 = test: Antiproliferative activity against human A549 cells after 72 hrs by MTT assay; type: functional, cell-based
HCT-116 = test: Antiproliferative activity against human HCT116 cells after 72 hrs by MTT assay; type: functional, cell-based
ZR-75-30 = test: Antiproliferative activity against human ZR-7530 cells after 72 hrs by MTT assay; type: functional, cell-based
[1] = molecular target: T1, DNA topoisomerase 1 (Homo sapiens) (UniProt P11387); test: Inhibition of DNA topoisomerase 1 (unknown origin) assessed as reduction in supercoiled pBR322 plasmid DNA relaxation at 100 uM after 15 mins by ethidium bromide staining based agarose gel electrophoresis
T1 sequence (whole entry): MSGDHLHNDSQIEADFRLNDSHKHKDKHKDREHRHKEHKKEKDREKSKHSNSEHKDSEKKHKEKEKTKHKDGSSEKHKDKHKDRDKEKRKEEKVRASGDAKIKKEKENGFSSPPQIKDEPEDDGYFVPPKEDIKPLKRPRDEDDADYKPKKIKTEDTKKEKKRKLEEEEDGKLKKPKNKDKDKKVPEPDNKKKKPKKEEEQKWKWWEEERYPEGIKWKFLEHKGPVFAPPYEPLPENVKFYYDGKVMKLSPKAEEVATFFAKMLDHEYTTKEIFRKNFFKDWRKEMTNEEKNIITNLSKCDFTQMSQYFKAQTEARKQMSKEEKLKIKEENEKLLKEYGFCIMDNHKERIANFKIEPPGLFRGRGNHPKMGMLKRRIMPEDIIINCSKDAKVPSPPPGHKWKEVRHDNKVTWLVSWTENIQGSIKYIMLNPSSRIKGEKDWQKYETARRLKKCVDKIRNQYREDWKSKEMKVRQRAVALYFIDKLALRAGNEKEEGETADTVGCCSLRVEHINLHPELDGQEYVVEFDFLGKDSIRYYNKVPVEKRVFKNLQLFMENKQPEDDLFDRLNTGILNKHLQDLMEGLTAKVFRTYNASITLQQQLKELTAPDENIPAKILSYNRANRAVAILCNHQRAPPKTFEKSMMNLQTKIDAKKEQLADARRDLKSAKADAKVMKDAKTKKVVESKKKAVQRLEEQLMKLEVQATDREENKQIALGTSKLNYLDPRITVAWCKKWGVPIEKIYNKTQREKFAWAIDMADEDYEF
Method in brief: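 Supercoiled pBR322 plasmid incubated with Top1, with or without compound at 1, 10 and 100 µM. Relaxation inhibition read from agarose gel bands.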

[2] = molecular target: T1, DNA topoisomerase 1 (Homo sapiens); test: Inhibition of DNA topoisomerase-1 (unknown origin) mediated DNA relaxation assessed as DNA intercalation at 100 uM using supercoiled pBR322 plasmid DNA as substrate after 60 mins by ethidium bromide staining based agarose gel electrophoresis
Method in brief: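 Unwinding assay with excess Top1 acting on supercoiled pBR322 in the presence of compound at 100 µM. Ethidium bromide at 1 µg/mL used as intercalator reference. Compound removed by phenol extraction after relaxation. Nicked, relaxed and supercoiled forms resolved on gel.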

SMILES | IC50 (A549; Homo sapiens, A549, 72 h) | IC50 (HCT-116; Homo sapiens, HCT-116, 72 h) | inhibition [1] | inhibition [2] | IC50 (ZR-75-30; Homo sapiens, ZR-75-30, 72 h) | IC50 (A549; a549) | IC50 (HCT-116; hct-116) | IC50 (ZR-75-30; zr-75-30)
O=C1c2ccccc2C(=O)c2c1cc(S(=O)(=O)Cc1ccccc1)c1nsnc21 | > 100 µM | 68 µM | – | – | > 100 µM | – | – | –
Cc1cccc(Sc2cc3c(c4nsnc24)C(=O)c2ccccc2C3=O)c1 | > 100 µM | 21 µM | – | – | 49 µM | – | – | –
CCc1c2c(nc3ccc(OC(=O)N4CCC(N5CCCCC5)CC4)cc13)-c1cc3c(c(=O)n1C2)COC(=O)[C@]3(O)CC [IRINOTECAN] | – | 6.3 µM | – | – | 18 µM | – | – | –
O=C1c2ccccc2C(=O)c2c1cc(Sc1ccc(Cl)cc1)c1nsnc21 | > 100 µM | > 100 µM | – | – | > 100 µM | – | – | –
O=C1c2ccccc2C(=O)c2c1cc(Sc1ccccc1)c1nsnc21 | > 100 µM | > 100 µM | – | – | > 100 µM | – | – | –
O=C1c2ccccc2C(=O)c2c1cc(S(=O)(=O)c1nc3ccccc3s1)c1nsnc21 | > 100 µM | > 100 µM | – | – | > 100 µM | – | – | –
O=C1c2ccccc2C(=O)c2c1cc(NCc1ccc(C(F)(F)F)cc1)c1nsnc21 | > 100 µM | 72 µM | – | – | 98 µM | – | – | –
O=C1c2ccccc2C(=O)c2c1cc(Sc1ccc3ccccc3c1)c1nsnc21 | > 100 µM | > 100 µM | Active | – | > 100 µM | – | – | –
O=C1c2ccccc2C(=O)c2c1cc(Sc1nc3ccccc3s1)c1nsnc21 | > 100 µM | > 100 µM | – | – | > 100 µM | – | – | –
O=C1c2ccccc2C(=O)c2c1cc(N1CCCCC1)c1nsnc21 | > 100 µM | > 100 µM | – | – | 8.1 µM | – | – | –
O=C1c2ccccc2C(=O)c2c1cc(Sc1ccc(F)cc1)c1nsnc21 | > 50 µM | 9.8 µM | – | – | 20 µM | – | – | –
COc1ccc(S(=O)(=O)c2cc3c(c4nsnc24)C(=O)c2ccccc2C3=O)cc1 | > 50 µM | > 50 µM | – | – | > 50 µM | – | – | –
O=C1c2ccccc2C(=O)c2c1cc(S(=O)(=O)c1ccc3ccccc3c1)c1nsnc21 | > 100 µM | 6.7 µM | Active | – | 23 µM | – | – | –
CCOc1cccc(Sc2cc3c(c4nsnc24)C(=O)c2ccccc2C3=O)c1 | > 50 µM | > 50 µM | – | – | > 50 µM | – | – | –
CCCNc1cc2c(c3nsnc13)C(=O)c1ccccc1C2=O | > 100 µM | > 100 µM | – | – | > 100 µM | – | – | –
Cc1ccc(Sc2cc3c(c4nsnc24)C(=O)c2ccccc2C3=O)cc1 | > 100 µM | 26 µM | – | – | 22 µM | – | – | –
O=C1c2ccccc2C(=O)c2c1cc(Sc1cccc(Cl)c1)c1nsnc21 | > 100 µM | > 100 µM | – | – | > 100 µM | – | – | –
O=C1c2ccccc2C(=O)c2c1cc(S(=O)(=O)c1cccc(F)c1)c1nsnc21 | > 100 µM | 24 µM | – | – | > 100 µM | – | – | –
CCOc1ccc(Nc2cc3c(c4nsnc24)C(=O)c2ccccc2C3=O)cc1 | > 100 µM | 100 µM | – | – | 91 µM | – | – | –
CCC(C)Nc1cc2c(c3nsnc13)C(=O)c1ccccc1C2=O (stereo unspecified) | > 100 µM | 58 µM | – | – | > 100 µM | – | – | –
O=C1c2ccccc2C(=O)c2c1cc(S(=O)(=O)c1ccc(Cl)cc1)c1nsnc21 | > 100 µM | 15 µM | – | – | > 100 µM | – | – | –
O=C1c2ccccc2C(=O)c2c1cc(SCc1ccccc1)c1nsnc21 | > 100 µM | > 100 µM | – | – | > 100 µM | – | – | –
CC(C)CNc1cc2c(c3nsnc13)C(=O)c1ccccc1C2=O | – | – | Active | – | – | > 100 µM | 6.3 µM | 3.1 µM
CC[C@@]1(O)C(=O)OCc2c1cc1n(c2=O)Cc2cc3ccccc3nc2-1 [CAMPTOTHECIN] | – | 0.12 µM | – | – | 0.24 µM | – | – | –
O=C1c2ccccc2C(=O)c2c1cc(S(=O)(=O)c1ccc(F)cc1)c1nsnc21 | > 100 µM | 23 µM | – | – | 36 µM | – | – | –
CC(C)c1ccc(S(=O)(=O)c2cc3c(c4nsnc24)C(=O)c2ccccc2C3=O)cc1 | > 100 µM | 27 µM | – | – | 83 µM | – | – | –
O=C1c2ccccc2C(=O)c2c1cc(N1CCCC1)c1nsnc21 | > 100 µM | 68 µM | – | – | 45 µM | – | – | –
O=C1c2ccccc2C(=O)c2c1cc(S(=O)(=O)c1ccccc1)c1nsnc21 | > 100 µM | 35 µM | – | – | > 100 µM | – | – | –
O=C1c2ccccc2C(=O)c2c1cc(S(=O)(=O)c1cccc(Cl)c1)c1nsnc21 | > 100 µM | > 100 µM | – | – | > 100 µM | – | – | –
CC(C)c1ccc(Sc2cc3c(c4nsnc24)C(=O)c2ccccc2C3=O)cc1 | > 100 µM | > 100 µM | – | – | > 100 µM | – | – | –

More lines, main results first:

IC50 (A549; Homo sapiens, A549, 72 h) | IC50 (HCT-116; Homo sapiens, HCT-116, 72 h) | inhibition [1] | inhibition [2] | SMILES | IC50 (ZR-75-30; Homo sapiens, ZR-75-30, 72 h) | IC50 (A549; a549) | IC50 (HCT-116; hct-116) | IC50 (ZR-75-30; zr-75-30)
> 100 µM | 87 µM | – | – | O=C1c2ccccc2C(=O)c2c1cc(NCc1cccnc1)c1nsnc21 | 12 µM | – | – | –
> 100 µM | 11 µM | Active | – | O=C1c2ccccc2C(=O)c2c1cc(S(=O)(=O)Cc1ccccc1Cl)c1nsnc21 | > 100 µM | – | – | –
> 100 µM | > 100 µM | – | – | O=C1c2ccccc2C(=O)c2c1cc(N1CCN(Cc3ccccc3)CC1)c1nsnc21 | > 100 µM | – | – | –
> 50 µM | > 50 µM | – | – | O=C1c2ccccc2C(=O)c2c1cc(Sc1cccc(F)c1)c1nsnc21 | > 50 µM | – | – | –
> 100 µM | > 100 µM | – | – | CC(C)(C)c1ccc(Sc2cc3c(c4nsnc24)C(=O)c2ccccc2C3=O)cc1 | > 100 µM | – | – | –
> 100 µM | > 100 µM | – | – | CC(C)(C)OC(=O)N1CCN(c2cc3c(c4nsnc24)C(=O)c2ccccc2C3=O)CC1 | > 100 µM | – | – | –
> 100 µM | > 100 µM | – | – | CCOc1cccc(S(=O)(=O)c2cc3c(c4nsnc24)C(=O)c2ccccc2C3=O)c1 | > 100 µM | – | – | –
> 100 µM | 78 µM | – | – | Cc1cccc(S(=O)(=O)c2cc3c(c4nsnc24)C(=O)c2ccccc2C3=O)c1 | > 100 µM | – | – | –
31 µM | 54 µM | – | – | CCCCCCCCNc1cc2c(c3nsnc13)C(=O)c1ccccc1C2=O | 22 µM | – | – | –
> 100 µM | > 100 µM | Active | inactive | O=C1c2ccccc2C(=O)c2c1cc(Sc1cccs1)c1nsnc21 | > 100 µM | – | – | –
> 50 µM | 34 µM | – | – | CC(C)(C)c1ccc(S(=O)(=O)c2cc3c(c4nsnc24)C(=O)c2ccccc2C3=O)cc1 | > 50 µM | – | – | –
14 µM | 3.3 µM | Active | – | CN1CCN(c2cc3c(c4nsnc24)C(=O)c2ccccc2C3=O)CC1 | 2.7 µM | – | – | –
97 µM | 18 µM | – | – | O=C1c2ccccc2C(=O)c2c1cc(S(=O)(=O)c1ccc(Br)cc1)c1nsnc21 | 94 µM | – | – | –
> 100 µM | > 100 µM | – | – | O=C1c2ccccc2C(=O)c2c1cc(NCc1ccc(Cl)cc1)c1nsnc21 | > 100 µM | – | – | –
> 100 µM | 1.5 µM | Active | inactive | O=C1c2ccccc2C(=O)c2c1cc(S(=O)(=O)c1cccs1)c1nsnc21 | 24 µM | – | – | –
3.8 µM | 5.1 µM | – | – | O=C1c2ccccc2C(=O)c2c1cc(NC1CCCCC1)c1nsnc21 | 4.1 µM | – | – | –
6.7 µM | 7 µM | Active | – | CC(C)Nc1cc2c(c3nsnc13)C(=O)c1ccccc1C2=O | 3 µM | – | – | –
> 100 µM | > 100 µM | – | – | COc1ccc(Sc2cc3c(c4nsnc24)C(=O)c2ccccc2C3=O)cc1 | > 100 µM | – | – | –
> 100 µM | > 100 µM | – | – | O=C1c2ccccc2C(=O)c2c1cc(Sc1ccc(Br)cc1)c1nsnc21 | > 100 µM | – | – | –
44 µM | 34 µM | – | – | CCCCCCCNc1cc2c(c3nsnc13)C(=O)c1ccccc1C2=O | 12 µM | – | – | –
> 100 µM | 50 µM | – | – | CCCCCCNc1cc2c(c3nsnc13)C(=O)c1ccccc1C2=O | 47 µM | – | – | –
> 100 µM | > 100 µM | Active | – | O=C1c2ccccc2C(=O)c2c1cc(SCc1ccccc1Cl)c1nsnc21 | > 100 µM | – | – | –
4 µM | 1.9 µM | – | – | O=C1c2ccccc2C(=O)c2c1cc(NCc1ccccc1)c1nsnc21 | 4.5 µM | – | – | –
> 100 µM | > 100 µM | – | – | O=C1c2ccccc2C(=O)c2c1cc(N1CCN(c3ccccn3)CC1)c1nsnc21 | > 100 µM | – | – | –
